How the values were obtained:
[1] = Selectivity index, ratio of CC50 for MT4 cells to EC50 for HIV1 NL43 infected MT4 cells; assay type: functional
[2] = target: Human immunodeficiency virus type 1 reverse transcriptase (Human immunodeficiency virus 1, UniProt Q72547, Y188L); test: Inhibition of HIV1 reverse transcriptase Y188L mutant
[3] = Resistance index, Ratio of EC50 for drug-resistant HIV1 with RT Y188L mutation in MT4 cells to EC50 for HIV1 NL43 in MT4 cells
[4] = test system: Human immunodeficiency virus 1; test: Antiviral activity against HIV1 with reverse transcriptase Y188L mutation in MT4 cells assessed as inhibition of viral induced cytopathic effect by MTT method; assay type: functional, organism-based; conditions: Human immunodeficiency virus 1, MT4
How it was run: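 MT-4 cells infected with the HIV-1 NNRTI-resistant mutant strain. Viable cells scored at day 5 post-infection by the MTT tetrazolium colorimetric method. Values are means ± SD from at least two experiments.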

[5] = Resistance index, Ratio of EC50 for drug-resistant HIV1 with RT K103N mutation in MT4 cells to EC50 for HIV1 NL43 in MT4 cells
[6] = Inhibition of HIV1 reverse transcriptase Y1811 mutant; parameters: species or system Human immunodeficiency virus 1
How it was run: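 Recombinant HIV-1 RT Y181I mutant, purified to >95%, 10 min preincubation with inhibitor. Radioactive nucleotide incorporation into poly(rA)/oligo(dT) 10:1 was followed at varied nucleotide substrate levels, sampling every 2 min for initial velocities. Inhibitor spanned 0.2–5 Ki. Ki came from Lineweaver-Burk and Dixon plots. Means ± SD of at least three experiments.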

[7] = target: Human immunodeficiency virus type 1 reverse transcriptase (Human immunodeficiency virus 1, UniProt Q72547, K103N); test: Inhibition of HIV1 reverse transcriptase K103N mutant
[8] = target: Human immunodeficiency virus type 1 reverse transcriptase (Human immunodeficiency virus 1, UniProt Q72547, V106A); test: Inhibition of HIV1 reverse transcriptase V106A mutant
[9] = test system: Human immunodeficiency virus 1; test: Antiviral activity against HIV1 with reverse transcriptase IRLL98 mutation in MT4 cells assessed as inhibition of viral induced cytopathic effect by MTT method; assay type: functional, organism-based; conditions: Human immunodeficiency virus 1, MT4
[10] = test system: Human immunodeficiency virus 1; test: Antiviral activity against HIV1 NL43 in MT4 cells assessed as inhibition of viral induced cytopathic effect after 5 days by MTT method; conditions: Human immunodeficiency virus 1, NL43, MT4, 120 h
[11] = target: Human immunodeficiency virus type 1 reverse transcriptase (Human immunodeficiency virus 1, UniProt Q72547); test: Inhibition of wild type HIV1 3B reverse transcriptase
[12] = target: Human immunodeficiency virus type 1 reverse transcriptase (Human immunodeficiency virus 1, UniProt Q72547, V179D); test: Inhibition of HIV1 reverse transcriptase V179D mutant
[13] = Resistance index, Ratio of EC50 for drug-resistant HIV1 with RT Y181C mutation in MT4 cells to EC50 for HIV1 NL43 in MT4 cells
[14] = test system: Human immunodeficiency virus 1; test: Antiviral activity against HIV1 with reverse transcriptase K103N mutation in MT4 cells assessed as inhibition of viral induced cytopathic effect by MTT method; assay type: functional, organism-based; conditions: Human immunodeficiency virus 1, MT4
How it was run: (§1)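 MT-4 cells infected with the HIV-1 NNRTI-resistant mutant strain. Viable cells scored at day 5 post-infection by the MTT tetrazolium colorimetric method. […] Values are means ± SD from at least two experiments.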

[15] = Cytotoxicity against MT4 cells after 4 days by MTT method; assay type: cell-based; conditions: human
How it was run: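 Mock-infected (noninfected) MT-4 cells, run in parallel with the antiviral test. Viable cells read by the MTT tetrazolium colorimetric method. […] Means ± SD from at least two experiments. The top concentration was limited where compounds precipitated in the culture medium.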

[16] = target: Human immunodeficiency virus type 1 reverse transcriptase (Human immunodeficiency virus 1, UniProt Q72547, L100I); test: Inhibition of HIV1 reverse transcriptase L100I mutant
[17] = Resistance index, Ratio of EC50 for drug-resistant HIV1 with RT IRLL98 mutation in MT4 cells to EC50 for HIV1 NL43 in MT4 cells
[18] = test system: Human immunodeficiency virus 1; test: Antiviral activity against HIV1 with reverse transcriptase Y181C mutation in MT4 cells assessed as inhibition of viral induced cytopathic effect by MTT method; assay type: functional, organism-based; conditions: Human immunodeficiency virus 1, MT4; how it was run: as §1
[19] = test system: Human immunodeficiency virus 1; test: Resistance index, ratio of Ki for HIV1 reverse transcriptase Y181I mutant to Ki for wild type HIV1 3B reverse transcriptase
How it was run: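 Initial velocities came from radioactive nucleotide incorporation into poly(rA)/oligo(dT) 10:1, sampled every 2 min. Inhibitor spanned 0.2–5 Ki, with Lineweaver-Burk and Dixon plots. Fold-resistance is Ki mutant / Ki wild type.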

Row | Structure (SMILES) | Ratio CC50/EC50 [1] | Ki [2] | Ratio EC50 [3] | EC50 [4] | Ratio EC50 [5] | Ki [6] | Ki [7] | Ki [8] | EC50 [9] | EC50 [10] | Ki [11] | Ki [12] | Ratio EC50 [13] | EC50 [14] | CC50 at 96 h [15] | Ki [16] | Ratio EC50 [17] | EC50 [18] | Ratio Ki [19]
1 | Cc1c(C(C)c2c(F)cccc2F)nc(N2CCOCC2)[nH]c1=O (configuration not stated) | >37000 | 5500 nM | 280 | 560 nM | 195 | > 20000 nM | 3300 nM | 500 nM | 50 nM | 2 nM | 3 nM | > 20000 nM | 45 | 390 nM | > 74000 nM | 10000 nM | 25 | 90 nM | –
2 | O=c1cc(Cc2c(F)cccc2F)nc(N2CCSCC2)[nH]1 | >2200 | 1000 nM | – | > 10000 nM | – | 400 nM | 1500 nM | 500 nM | > 10000 nM | 35 nM | 200 nM | 5000 nM | – | > 10000 nM | > 77000 nM | 10000 nM | – | > 10000 nM | 2
3 | CCCN(C)c1nc(C(C)c2c(F)cccc2F)c(C)c(=O)[nH]1 (configuration not stated) | >130000 | 1430 nM | 50 | 30 nM | 17 | 1260 nM | 170 nM | 20 nM | 1 nM | 0.6 nM | 30 nM | – | 1 | 10 nM | > 78000 nM | 180 nM | 1.7 | 0.6 nM | 42
4 | CN(C)c1nc(Cc2c(F)cccc2F)cc(=O)[nH]1 | >4087 | 30000 nM | – | > 10000 nM | – | – | 3000 nM | 500 nM | 2000 nM | 23 nM | 80 nM | 5000 nM | 156 | > 10000 nM | > 94000 nM | 10000 nM | 87 | 3600 nM | 37
5 | Cc1c(C(C)c2c(F)cccc2F)nc(SC2CCCC2)[nH]c1=O (configuration not stated) | >3000 | 1400 nM | – | > 3000 nM | 225 | 900 nM | 30 nM | 500 nM | 120 nM | 1 nM | 5 nM | 250 nM | 97 | 225 nM | > 3000 nM | 300 nM | 120 | 97 nM | 180
6 | CCC(c1nc(N(C)C)[nH]c(=O)c1C)c1c(F)cccc1F (configuration not stated) | >11571 | > 20000 nM | 69 | 480 nM | 261 | > 20000 nM | > 20000 nM | > 40000 nM | 1180 nM | 7 nM | 1000 nM | > 40000 nM | 41 | 1830 nM | > 81000 nM | > 20000 nM | 169 | 290 nM | –
7 | CCc1c(C(C)c2c(F)cccc2F)nc(N(C)C)[nH]c1=O (configuration not stated) | >40500 | 10000 nM | 275 | 550 nM | 125 | 5000 nM | 2000 nM | 60 nM | 880 nM | 2 nM | 50 nM | 30 nM | 50 | 250 nM | > 81000 nM | 4000 nM | 440 | 100 nM | 100

— ChEMBL document CHEMBL1137561 (J Med Chem, 2007)
